Results reported in ChEMBL document CHEMBL3232836, “Discovery of 4-anilino α-carbolines as novel Brk inhibitors” (Bioorg Med Chem Lett, 2014).
pIC50: −log10 of the molar value.

Assays:
[1] = target: Protein-tyrosine kinase 6 (Homo sapiens, UniProt Q13882); experiment: Inhibition of Brk (unknown origin) using [gamma-33P]-ATP after 60 mins by scintillation counting; settings: for pIC50: read-out: IC50
MCF7 = experiment: Antiproliferative activity against human MCF7 cells by sulfur rhodamine assay; type: functional
[2] = Antiproliferative activity against human Hs 578T cells by sulfur rhodamine assay; type: functional
[3] = Antiproliferative activity against human BT549 cells by sulfur rhodamine assay; type: functional; settings: BT-549
[4] = target: MAP kinase-activated protein kinase 3 (Homo sapiens, UniProt Q16644); experiment: Inhibition of human MAPKAPK3
[5] = target: Calcium/calmodulin-dependent protein kinase type IV (Homo sapiens, UniProt Q16566); experiment: Inhibition of human CAMK4
[6] = target: Serine/threonine-protein kinase Nek2 (Homo sapiens, UniProt P51955); experiment: Inhibition of human NEK2
[7] = target: Serine/threonine-protein kinase Nek1 (Homo sapiens, UniProt Q96PY6); experiment: Inhibition of human NEK1
[8] = target: Serine/threonine-protein kinase pim-2 (Homo sapiens, UniProt Q9P1W9); experiment: Inhibition of human PIM2
[9] = target: MAP kinase-activated protein kinase 5 (Homo sapiens, UniProt Q8IW41); experiment: Inhibition of human MAPKAPK5
[10] = target: Serine/threonine-protein kinase MARK1 (Homo sapiens, UniProt Q9P0L2); experiment: Inhibition of human MARK1
[11] = target: MAP/microtubule affinity-regulating kinase 3 (Homo sapiens, UniProt P27448); experiment: Inhibition of human MARK3
In short: (§1)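 Radiometric kinase assay in FlashPlates. Test compound was added from a 10% DMSO solution and ATP from an aqueous solution. The reaction was stopped with 2% (v/v) phosphoric acid, and plates were aspirated and washed with water or 0.9% NaCl. ³³Pi incorporation was read on a microplate scintillation counter.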

[12] = Inhibition of human MARK5
[13] = target: RAC-alpha serine/threonine-protein kinase (Homo sapiens, UniProt P31749); experiment: Inhibition of human AKT1
[14] = target: RAC-beta serine/threonine-protein kinase (Homo sapiens, UniProt P31751); experiment: Inhibition of human AKT2
[15] = target: RAC-gamma serine/threonine-protein kinase (Homo sapiens, UniProt Q9Y243); experiment: Inhibition of human AKT3; in short: as §1
Myotonin-protein kinase = Myotonin-protein kinase (Homo sapiens, UniProt Q09013); experiment: Inhibition of human DMPK
[16] = target: Serine/threonine-protein kinase VRK1 (Homo sapiens, UniProt Q99986); experiment: Inhibition of human VRK1
[17] = target: Serine/threonine-protein kinase 24 (Homo sapiens, UniProt Q9Y6E0); experiment: Inhibition of human MST3; in short: as §1
[18] = target: Serine/threonine-protein kinase 26 (Homo sapiens, UniProt Q9P289); experiment: Inhibition of human MST4
[19] = target: Serine/threonine-protein kinase PAK 1 (Homo sapiens, UniProt Q13153); experiment: Inhibition of human PAK1
[20] = target: Serine/threonine-protein kinase PAK 2 (Homo sapiens, UniProt Q13177); experiment: Inhibition of human PAK2; in short: as §1
[21] = target: Serine/threonine-protein kinase PAK 3 (Homo sapiens, UniProt O75914); experiment: Inhibition of human PAK3
[22] = target: Mitogen-activated protein kinase 3 (Homo sapiens, UniProt P27361); experiment: Inhibition of human ERK1; in short: as §1
[23] = target: Mitogen-activated protein kinase 1 (Homo sapiens, UniProt P28482); experiment: Inhibition of human ERK2
[24] = target: Glycogen synthase kinase-3 beta (Homo sapiens, UniProt P49841); experiment: Inhibition of human GSK3beta
[25] = target: Mitogen-activated protein kinase 8 (Homo sapiens, UniProt P45983); experiment: Inhibition of human JNK1
[26] = target: Mitogen-activated protein kinase 10 (Homo sapiens, UniProt P53779); experiment: Inhibition of human JNK3
[27] = target: Homeodomain-interacting protein kinase 2 (Homo sapiens, UniProt Q9H2X6); experiment: Inhibition of human HIPK2
[28] = target: Homeodomain-interacting protein kinase 1 (Homo sapiens, UniProt Q86Z02); experiment: Inhibition of human HIPK1
[29] = target: Homeodomain-interacting protein kinase 3 (Homo sapiens, UniProt Q9H422); experiment: Inhibition of human HIPK3
[30] = target: Tyrosine-protein kinase JAK3 (Homo sapiens, UniProt P52333); experiment: Inhibition of human JAK3; in short: as §1
[31] = target: Proto-oncogene tyrosine-protein kinase Src (Homo sapiens, UniProt P12931); experiment: Inhibition of human Src

Sequence of Protein-tyrosine kinase 6 (Q13882 whole entry): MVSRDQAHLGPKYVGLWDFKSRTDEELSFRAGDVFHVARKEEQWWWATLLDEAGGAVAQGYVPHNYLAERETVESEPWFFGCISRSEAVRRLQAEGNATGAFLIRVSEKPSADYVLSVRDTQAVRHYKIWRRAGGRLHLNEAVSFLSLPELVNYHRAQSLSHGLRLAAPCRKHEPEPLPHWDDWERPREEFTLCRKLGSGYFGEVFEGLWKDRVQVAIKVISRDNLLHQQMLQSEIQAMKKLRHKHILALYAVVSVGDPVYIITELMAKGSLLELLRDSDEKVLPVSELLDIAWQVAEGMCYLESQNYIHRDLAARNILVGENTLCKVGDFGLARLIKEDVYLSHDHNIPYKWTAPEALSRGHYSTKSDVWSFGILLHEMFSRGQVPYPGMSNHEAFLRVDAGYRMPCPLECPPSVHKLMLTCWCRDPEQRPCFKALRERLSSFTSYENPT
Sequence of Homeodomain-interacting protein kinase 2 (Q9H2X6 whole entry): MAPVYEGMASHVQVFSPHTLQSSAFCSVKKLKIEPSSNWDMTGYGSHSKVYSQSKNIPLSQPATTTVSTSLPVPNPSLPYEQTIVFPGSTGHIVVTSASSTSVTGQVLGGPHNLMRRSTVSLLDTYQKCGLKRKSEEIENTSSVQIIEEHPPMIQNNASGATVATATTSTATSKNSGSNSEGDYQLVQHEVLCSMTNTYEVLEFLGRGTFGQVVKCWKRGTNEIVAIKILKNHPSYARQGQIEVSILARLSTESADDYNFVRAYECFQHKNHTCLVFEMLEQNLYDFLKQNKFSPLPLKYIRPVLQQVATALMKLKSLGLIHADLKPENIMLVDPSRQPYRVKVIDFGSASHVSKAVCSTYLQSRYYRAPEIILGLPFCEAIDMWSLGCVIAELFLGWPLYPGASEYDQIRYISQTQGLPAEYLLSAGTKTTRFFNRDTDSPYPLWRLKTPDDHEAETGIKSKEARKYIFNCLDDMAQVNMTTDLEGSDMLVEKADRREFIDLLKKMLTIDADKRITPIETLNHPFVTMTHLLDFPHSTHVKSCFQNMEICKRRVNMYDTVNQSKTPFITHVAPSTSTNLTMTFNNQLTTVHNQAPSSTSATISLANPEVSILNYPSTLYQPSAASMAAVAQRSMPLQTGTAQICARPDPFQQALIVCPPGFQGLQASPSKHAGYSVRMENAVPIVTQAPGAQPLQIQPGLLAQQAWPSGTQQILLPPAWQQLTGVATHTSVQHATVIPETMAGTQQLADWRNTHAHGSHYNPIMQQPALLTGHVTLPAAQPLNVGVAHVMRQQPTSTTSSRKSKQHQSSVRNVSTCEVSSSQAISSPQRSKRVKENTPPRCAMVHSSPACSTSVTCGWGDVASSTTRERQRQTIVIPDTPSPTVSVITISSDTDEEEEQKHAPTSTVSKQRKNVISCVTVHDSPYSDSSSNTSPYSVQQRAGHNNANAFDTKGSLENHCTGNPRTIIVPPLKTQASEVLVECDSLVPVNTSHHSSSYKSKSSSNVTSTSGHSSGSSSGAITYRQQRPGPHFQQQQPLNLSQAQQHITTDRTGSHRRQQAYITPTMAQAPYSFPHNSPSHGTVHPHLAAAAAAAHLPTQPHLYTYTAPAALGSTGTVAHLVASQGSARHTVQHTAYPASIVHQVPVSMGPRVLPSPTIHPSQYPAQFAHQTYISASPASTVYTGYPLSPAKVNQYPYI
Sequence of RAC-beta serine/threonine-protein kinase (P31751 whole entry): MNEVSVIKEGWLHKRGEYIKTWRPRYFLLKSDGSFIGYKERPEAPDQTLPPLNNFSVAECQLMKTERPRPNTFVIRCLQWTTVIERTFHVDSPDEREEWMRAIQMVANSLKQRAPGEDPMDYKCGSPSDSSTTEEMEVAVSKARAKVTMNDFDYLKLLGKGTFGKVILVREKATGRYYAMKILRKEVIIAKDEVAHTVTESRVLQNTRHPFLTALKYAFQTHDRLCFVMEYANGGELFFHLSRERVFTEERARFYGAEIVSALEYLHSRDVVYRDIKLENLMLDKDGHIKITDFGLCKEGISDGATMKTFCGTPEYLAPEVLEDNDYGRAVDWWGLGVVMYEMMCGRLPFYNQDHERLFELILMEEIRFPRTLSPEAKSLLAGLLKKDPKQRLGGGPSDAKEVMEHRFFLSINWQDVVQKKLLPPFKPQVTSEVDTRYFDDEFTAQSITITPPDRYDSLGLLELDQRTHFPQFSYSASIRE
Sequence of Calcium/calmodulin-dependent protein kinase type IV (Q16566 whole entry): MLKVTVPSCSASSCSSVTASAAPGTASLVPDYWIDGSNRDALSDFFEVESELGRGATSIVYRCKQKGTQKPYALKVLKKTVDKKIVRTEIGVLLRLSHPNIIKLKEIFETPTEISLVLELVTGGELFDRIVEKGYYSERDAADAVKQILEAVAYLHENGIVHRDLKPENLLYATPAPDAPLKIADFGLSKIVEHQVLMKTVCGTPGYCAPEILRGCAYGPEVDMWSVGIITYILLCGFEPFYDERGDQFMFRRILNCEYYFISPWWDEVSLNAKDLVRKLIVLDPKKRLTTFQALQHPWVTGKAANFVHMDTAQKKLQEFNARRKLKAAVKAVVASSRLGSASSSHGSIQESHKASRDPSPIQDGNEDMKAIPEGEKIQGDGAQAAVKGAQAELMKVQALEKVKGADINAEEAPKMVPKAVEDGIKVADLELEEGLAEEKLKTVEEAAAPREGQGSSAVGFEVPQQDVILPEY
Sequence of Serine/threonine-protein kinase PAK 2 (Q13177 whole entry): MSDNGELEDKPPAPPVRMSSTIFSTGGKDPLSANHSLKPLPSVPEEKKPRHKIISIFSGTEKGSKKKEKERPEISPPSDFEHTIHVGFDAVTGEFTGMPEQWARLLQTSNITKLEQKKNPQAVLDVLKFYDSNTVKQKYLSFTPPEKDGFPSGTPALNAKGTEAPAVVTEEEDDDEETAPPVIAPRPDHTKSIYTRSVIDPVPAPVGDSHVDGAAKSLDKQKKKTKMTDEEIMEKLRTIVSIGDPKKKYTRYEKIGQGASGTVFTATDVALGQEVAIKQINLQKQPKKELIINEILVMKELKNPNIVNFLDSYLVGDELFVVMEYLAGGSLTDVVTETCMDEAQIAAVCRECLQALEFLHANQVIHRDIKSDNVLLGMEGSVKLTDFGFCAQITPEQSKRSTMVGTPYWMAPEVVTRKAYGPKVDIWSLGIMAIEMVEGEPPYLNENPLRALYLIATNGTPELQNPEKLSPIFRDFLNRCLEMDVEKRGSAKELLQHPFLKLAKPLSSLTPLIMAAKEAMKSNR
Sequence of MAP/microtubule affinity-regulating kinase 3 (P27448 whole entry): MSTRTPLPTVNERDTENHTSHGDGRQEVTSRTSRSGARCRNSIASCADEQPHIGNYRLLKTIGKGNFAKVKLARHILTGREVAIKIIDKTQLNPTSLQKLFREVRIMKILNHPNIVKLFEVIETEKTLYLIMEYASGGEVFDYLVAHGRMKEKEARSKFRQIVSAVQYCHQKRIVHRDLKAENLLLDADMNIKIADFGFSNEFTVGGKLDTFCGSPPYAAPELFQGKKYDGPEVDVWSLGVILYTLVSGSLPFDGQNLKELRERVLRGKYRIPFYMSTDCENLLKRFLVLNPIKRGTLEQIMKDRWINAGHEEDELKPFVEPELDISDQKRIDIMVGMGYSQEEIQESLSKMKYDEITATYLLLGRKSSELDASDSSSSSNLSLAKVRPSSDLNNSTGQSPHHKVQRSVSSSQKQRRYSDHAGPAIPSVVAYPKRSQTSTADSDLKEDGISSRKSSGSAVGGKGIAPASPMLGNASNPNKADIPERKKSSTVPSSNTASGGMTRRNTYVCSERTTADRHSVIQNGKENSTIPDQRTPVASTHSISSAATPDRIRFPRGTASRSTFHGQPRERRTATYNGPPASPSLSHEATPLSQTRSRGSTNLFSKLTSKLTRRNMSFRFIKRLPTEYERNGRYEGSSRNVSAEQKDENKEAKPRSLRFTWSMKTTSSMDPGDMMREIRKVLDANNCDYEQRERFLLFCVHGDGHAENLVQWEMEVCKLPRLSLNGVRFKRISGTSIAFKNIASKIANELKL
Sequence of MAP kinase-activated protein kinase 3 (Q16644 whole entry): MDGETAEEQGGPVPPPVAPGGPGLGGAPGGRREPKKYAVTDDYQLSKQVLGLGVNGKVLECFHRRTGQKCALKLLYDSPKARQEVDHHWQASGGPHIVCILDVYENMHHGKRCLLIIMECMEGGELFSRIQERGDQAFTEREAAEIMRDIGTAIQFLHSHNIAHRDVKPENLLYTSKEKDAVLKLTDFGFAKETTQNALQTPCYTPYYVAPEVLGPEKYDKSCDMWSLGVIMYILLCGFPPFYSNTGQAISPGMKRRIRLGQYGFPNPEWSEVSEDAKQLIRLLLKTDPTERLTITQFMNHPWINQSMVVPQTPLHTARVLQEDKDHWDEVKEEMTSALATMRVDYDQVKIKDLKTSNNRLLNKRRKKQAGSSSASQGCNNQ
Sequence of Mitogen-activated protein kinase 1 (P28482 whole entry): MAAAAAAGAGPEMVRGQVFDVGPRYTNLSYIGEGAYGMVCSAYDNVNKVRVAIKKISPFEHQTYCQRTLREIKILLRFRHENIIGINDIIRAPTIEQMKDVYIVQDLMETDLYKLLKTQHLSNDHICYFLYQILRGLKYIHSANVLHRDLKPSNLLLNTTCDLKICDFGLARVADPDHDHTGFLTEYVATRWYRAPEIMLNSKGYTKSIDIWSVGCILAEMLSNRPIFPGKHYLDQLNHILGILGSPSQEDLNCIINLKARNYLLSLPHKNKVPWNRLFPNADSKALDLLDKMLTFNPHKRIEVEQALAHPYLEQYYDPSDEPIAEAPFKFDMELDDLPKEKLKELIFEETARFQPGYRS
Sequence of Serine/threonine-protein kinase VRK1 (Q99986 whole entry): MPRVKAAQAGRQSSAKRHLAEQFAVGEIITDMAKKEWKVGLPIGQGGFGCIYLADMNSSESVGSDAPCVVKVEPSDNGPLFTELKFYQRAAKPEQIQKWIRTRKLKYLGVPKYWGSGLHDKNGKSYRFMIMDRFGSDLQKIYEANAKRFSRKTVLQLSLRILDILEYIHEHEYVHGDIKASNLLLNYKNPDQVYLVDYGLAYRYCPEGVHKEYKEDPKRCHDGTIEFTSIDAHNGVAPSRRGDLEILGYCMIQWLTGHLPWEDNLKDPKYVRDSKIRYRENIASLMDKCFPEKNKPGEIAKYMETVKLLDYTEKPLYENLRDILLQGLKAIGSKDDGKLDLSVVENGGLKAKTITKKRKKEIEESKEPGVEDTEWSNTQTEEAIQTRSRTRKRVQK

Cc1ccccc1Nc1ccnc2[nH]c3ccccc3c12
IC50 [1]: Not Active

Oc1cccc(Nc2ccnc3[nH]c4ccccc4c23)c1
GI50 (MCF7): 0.99 µM
GI50 [2]: 1.02 µM
GI50 [3]: 1.58 µM
pIC50 [4]: < 5.00
pIC50 [5]: < 5.00
pIC50 [6]: < 5.00
pIC50 [7]: < 5.00
pIC50 [8]: < 5.00
pIC50 [1]: 8.50
pIC50 [9]: < 5.00
pIC50 [10]: < 5.00
pIC50 [11]: < 5.00
pIC50 [12]: < 5.00
pIC50 [13]: < 5.00
pIC50 [14]: < 5.00
pIC50 [15]: < 5.00
pIC50 (Myotonin-protein kinase): < 5.00
pIC50 [16]: < 5.00
pIC50 [17]: < 5.00
pIC50 [18]: < 5.00
pIC50 [19]: < 5.00
pIC50 [20]: < 5.00
pIC50 [21]: < 5.00
pIC50 [22]: < 5.00
pIC50 [23]: < 5.00
pIC50 [24]: < 5.00
pIC50 [25]: < 5.00
pIC50 [26]: < 5.00
pIC50 [27]: < 5.00
pIC50 [28]: < 5.00
pIC50 [29]: < 5.00
pIC50 [30]: < 5.00
pIC50 [31]: 5.52

Clc1cccc(Nc2ccnc3[nH]c4ccccc4c23)c1
pIC50 [1]: 8.32

Clc1ccc(Nc2ccnc3[nH]c4ccccc4c23)cc1
IC50 [1]: Not Active

FC(F)(F)c1cccc(Nc2ccnc3[nH]c4ccccc4c23)c1
pIC50 [1]: 7.23

CSc1cccc(Nc2ccnc3[nH]c4ccccc4c23)c1
IC50 [1]: Not Active

COc1cccc(Nc2ccnc3[nH]c4ccccc4c23)c1
IC50 [1]: Not Active

CCOc1cccc(Nc2ccnc3[nH]c4ccccc4c23)c1
pIC50 [1]: 6.81

O=[N+]([O-])c1cccc(Nc2ccnc3[nH]c4ccccc4c23)c1
pIC50 [1]: 8.25

COc1ccc(Nc2ccnc3[nH]c4ccccc4c23)cc1
pIC50 [1]: 6.72

Cc1ccc(Nc2ccnc3[nH]c4ccccc4c23)cc1Cl
pIC50 [1]: 7.12

Fc1ccc(Nc2ccnc3[nH]c4ccccc4c23)cc1Cl
GI50 (MCF7): 8.12 µM
GI50 [2]: 10.2 µM
GI50 [3]: > 100 µM
pIC50 [1]: 7.16

Clc1cc(Cl)cc(Nc2ccnc3[nH]c4ccccc4c23)c1
pIC50 [1]: 7.27

COc1cc(Nc2ccnc3[nH]c4ccccc4c23)ccc1Br
pIC50 [1]: 8.36

CCOc1cc(Nc2ccnc3[nH]c4ccccc4c23)ccc1Br
pIC50 [1]: 6.81
